Where “and” joins values, the source holds several entries; their conditions need not be identical. Identical values can stand only once. Calls of active or inactive are those of the source. The rule behind the calls is not given here.
Experiments:
[1] = Antiinflammatory activity in CD-1 mouse Macrophage assessed as inhibition of IFN-gamma induced NO production after 48 hrs by Griess reaction; format: functional, cell-based
[2] = target: NAD(P)H dehydrogenase [quinone] 1 (Mus musculus) (UniProt Q64669); assay: Induction of NQO1 activity in mouse Hepa-1c1c7 cells after 48 hrs; format: cell-based
NAD(P)H dehydrogenase [quinone] 1 (Mus musculus), sequence (Q64669 whole entry): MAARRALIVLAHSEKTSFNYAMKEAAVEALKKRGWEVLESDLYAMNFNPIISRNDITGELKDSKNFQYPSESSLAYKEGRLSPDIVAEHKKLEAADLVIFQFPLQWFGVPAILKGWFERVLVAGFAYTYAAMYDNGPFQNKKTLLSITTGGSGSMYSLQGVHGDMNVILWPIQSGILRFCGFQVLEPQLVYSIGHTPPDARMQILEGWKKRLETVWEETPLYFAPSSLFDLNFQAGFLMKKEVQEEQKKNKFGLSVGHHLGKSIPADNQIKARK

[3] = Cytotoxicity against CD-1 mouse macrophages at 10 uM; format: cell-based; details: macrophage
[4] = system: RAW264.7; assay: Induction of HO-1 expression in mouse RAW264.7 cells at 300 nM after 6 hrs by Western blotting; format: functional, cell-based
Method in brief: (§1)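 RAW cells treated with compound for 6 h (30–300 nM range); HO-1 detected in total cell lysates by Western blot.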

[5] = system: RAW264.7; assay: Induction of HO-1 expression in mouse RAW264.7 cells at 10 nM after 6 hrs by Western blotting; format: functional, cell-based
Method in brief: (§2)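 RAW 264.7 macrophages were exposed to compound at 10–100 nM for 6 h. HO-1 protein was detected by Western blot of total cell lysates.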

[6] = system: RAW264.7; assay: Induction of HO-1 expression in mouse RAW264.7 cells at 30 nM after 6 hrs by Western blotting; format: functional, cell-based; method in brief: as §1
[7] = system: RAW264.7; assay: Inhibition of IFN-gamma induced iNOS expression in mouse RAW264.7 cells at 30 nM after 24 hrs by Western blotting; format: functional, cell-based
[8] = system: RAW264.7; assay: Induction of HO-1 expression in mouse RAW264.7 cells at 100 nM after 6 hrs by Western blotting; format: functional, cell-based; method in brief: as §2
[9] = system: RAW264.7; assay: Ratio of CDDO IC50 to compound IC50 for inhibition of IFN-gamma induced NO production in mouse RAW264.7 cells; format: functional
Method in brief: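 RAW 264.7 cells were co-treated with compound (0.1 pM to 10 μM, 10-fold dilutions) and IFN-γ 10 ng/mL for 24 h. Nitric oxide in supernatants was measured by the Griess reaction. IC50 is the mean of two separate experiments, and the ratio is taken against CDDO's IC50.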

[10] = system: Liver; assay: Antitumor activity against aflatoxin B1-induced tumorigenesis in F344 rat liver assessed as reduction in tumor burden at 10 umol/kg administered via gavage relative to control; format: functional; set-up: scale not given: the % may be the effect or the level left
Method in brief: (§3)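 Short-term rat model of liver tumorigenesis induced with aflatoxin B1. Test agent was given at 0.3 to 60 μmol/kg. Preneoplastic foci were scored in liver, and tumor burden was expressed against the AFB1-treated positive control group.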

[11] = system: RAW264.7; assay: Antiinflammatory activity in mouse RAW264.7 cells assessed as inhibition of IFN-gamma induced NO production after 24 hrs by Griess reaction; format: functional, cell-based
Method in brief: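 RAW 264.7 cells exposed to serial concentrations of compound together with IFN-γ (10 ng/mL) for 24 h; NO in supernatants quantified by Griess reaction. IC50 tested over 0.1 pM to 10 μM in 10-fold steps; values averaged from two separate experiments.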

[12] = system: Rattus norvegicus; assay: Toxicity in F344 rat assessed as growth rate at 0.3 to 60 umol administered via gavage; format: organism-based; details: in vivo, po
Method in brief: (§4)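 Tolerability was checked in rats in the aflatoxin B1 short-term hepatic tumorigenesis study, dosed at 0.3 to 60 μmol/kg. Growth rate and final body weight were compared with controls not given AFB1.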

[13] = system: Liver; assay: Antitumor activity against aflatoxin B1-induced tumorigenesis in F344 rat liver assessed as reduction in tumor burden at 0.3 umol/kg administered via gavage relative to control; format: functional; set-up: scale not given: the % may be the effect or the level left; method in brief: as §3
[14] = system: Macrophage; assay: Ratio of CDDO IC50 to compound IC50 for inhibition of IFN-gamma induced NO production in mouse macrophages; format: functional
[15] = system: Rattus norvegicus; assay: Toxicity in F344 rat assessed as effect on body weight at 0.3 to 60 umol administered via gavage; format: organism-based; details: in vivo, po; method in brief: as §4
[16] = system: Liver; assay: Induction of HO-1 expression in CD-1 mouse liver at 1 umol administered via gavage measured after 6 hrs by Western blotting; format: functional, tissue-based
[17] = system: RAW264.7; assay: Inhibition of IFN-gamma induced iNOS expression in mouse RAW264.7 cells at 300 nM after 24 hrs by Western blotting; format: functional, cell-based
[18] = system: Macrophage; assay: Antiinflammatory activity in CD-1 mouse Macrophage assessed as inhibition of IFN-gamma induced NO production after 48 hrs by Griess reaction in presence of glucocorticoid antagonist mifepristone; format: functional, cell-based
[19] = system: Liver; assay: Antitumor activity against aflatoxin B1-induced tumorigenesis in F344 rat liver assessed as reduction in tumor burden at 60 umol/kg administered via gavage; format: functional, tissue-based; method in brief: as §3
[20] = system: Liver; assay: Antitumor activity against aflatoxin B1-induced tumorigenesis in F344 rat liver assessed as inhibition of preneoplastic foci formation administered via gavage; format: functional, tissue-based; method in brief: as §3
[21] = system: Liver; assay: Antitumor activity against aflatoxin B1-induced tumorigenesis in F344 rat liver assessed as reduction in tumor burden at 30 umol/kg administered via gavage; format: functional, tissue-based; method in brief: as §3
[22] = system: Stomach; assay: Induction of HO-1 expression in CD-1 mouse stomach at 1 umol administered via gavage measured after 6 hrs by Western blotting; format: functional, tissue-based
Method in brief: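 Male CD-1 mice, three per group, received 1 μmol of compound in DMSO by gavage. Stomachs were harvested 6 h later, and HO-1 was detected by Western blot of tissue.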

[23] = Mus musculus, CD-1, Macrophage, 48 h

Structure (SMILES)	CD [2]	Activity [4]	Activity [6]	IC50 ([11]; Mus musculus, RAW264.7, 24 h)	further results
CC1(C)C(=O)C(C#N)=C[C@@]2(C)C3=CC(=O)C=C[C@@]3(C)CC[C@H]12	140 nM				IC50 [1, 23]: 58 nM; Activity [3]: Non-toxic
CC1(C)C(=O)C(C#N)=C[C@]2(C)C3=CC(=O)C(C#N)=C[C@]3(C#C[Si](C)(C)C)CC[C@@H]12 (racemic)	3.5 nM	Active	Active		Activity [5]: Active; inhibition [7]: Active; Activity [8]: Active
C#C[C@]12C=C(C#N)C(=O)C=C1[C@@]1(C)C=C(C#N)C(=O)C(C)(C)[C@@H]1CC2 (racemic) [listing 1 of 2 here]					IC50 [1, 23]: 0.056 nM; Ratio [9]: 20; Activity [10]: 99%; IC50 ([11]; raw264.7): 1 nM; Activity [12]: Non-toxic; Activity [13]: 90%; Ratio [14]: 80; Activity [15]: Non-toxic
CC1(C)C(=O)C(C#N)=C[C@]2(C)C3=CC(=O)C(C#N)=C[C@]3(C)CC[C@@H]12 (racemic)	18 nM	Active			Activity [16]: Active; inhibition [17]: Active; inhibition [18]: Active
C#CC#C[C@]12C=C(C#N)C(=O)C=C1[C@@]1(C)C=C(C#N)C(=O)C(C)(C)[C@@H]1CC2 (racemic)		Active	Active	3 nM	
C#C[C@]12C=C(C#N)C(=O)C=C1[C@@]1(C)C=C(C#N)C(=O)C(C)(C)[C@@H]1CC2	2.7 nM				Activity [5]: Active; Activity [8]: Active
CC1(C)C(=O)C(C#N)=C[C@@]2(C)C3=CC(=O)C(C#N)=C[C@@]3(C)CC[C@H]12	19 nM				IC50 [1, 23]: 1.3 nM; Activity [3]: Non-toxic
CC1(C)C(=O)C(C#N)=C[C@]2(C)C3=CC(=O)C(C#N)=C[C@]3(C#Cc3nccn3COCC[Si](C)(C)C)CC[C@@H]12 (racemic)			Active	35 nM	
C#C[C@]12C=C(C#N)C(=O)C=C1[C@@]1(C)C=C(C#N)C(=O)C(C)(C)[C@@H]1CC2 (racemic) [listing 2 of 2 here]	0.9 nM	Active	Active		Activity [19]: Active; Activity [5]: Active; inhibition [20]: Dose-dependent effect; Activity [21]: Active; inhibition [7]: Active; Activity [22]: Active; Activity [8]: Active
CC1(C)C(=O)C(C#N)=C[C@]2(C)C3=CC(=O)C(C#N)=C[C@]3(C#Cc3ccccc3)CC[C@@H]12 (racemic)		Active	Active	50 nM	
C=C[C@]12C=C(C#N)C(=O)C=C1[C@@]1(C)C=C(C#N)C(=O)C(C)(C)[C@@H]1CC2 (racemic)	30 nM		Active	10 nM	
CC1(C)C(=O)C(C#N)=C[C@]2(C)C3=CC(=O)C(C#N)=C[C@]3(C#C[Si](C)(C)C)CC[C@@H]12	3 nM				Activity [5]: Active; Activity [8]: Active
COC(=O)C#C[C@]12C=C(C#N)C(=O)C=C1[C@@]1(C)C=C(C#N)C(=O)C(C)(C)[C@@H]1CC2 (racemic)	85 nM	Active	Active	20 nM	
CC1(C)C(=O)C(C#N)=C[C@]2(C)C3=CC(=O)C(C#N)=C[C@]3(C#Cc3nccs3)CCC12 (mixture of isomers)	35 nM	Active	Active	10 nM	
CC1(C)CC[C@]2(C(=O)O)CC[C@]3(C)[C@H](C(=O)C=C4[C@@]5(C)C=C(C#N)C(=O)C(C)(C)[C@@H]5CC[C@]43C)[C@@H]2C1 [BARDOXOLONE]	2.3 nM			17 nM	IC50 ([1]; macrophage): 4.3 nM and 0.5 nM; Activity [16]: inactive; Activity [22]: inactive; Activity [3]: Non-toxic
C#C[C@@]12C=C(C#N)C(=O)C=C1[C@]1(C)C=C(C#N)C(=O)C(C)(C)[C@H]1CC2	0.9 nM			1 nM	Activity [5]: Active; Activity [8]: Active
CC1(C)C(=O)C(C#N)=C[C@@]2(C)C3=CC(=O)C(C#N)=C[C@@]3(C#C[Si](C)(C)C)CC[C@H]12	2.3 nM			2 nM	Activity [5]: Active; Activity [8]: Active
CC1(C)CC[C@]2(C(=O)n3ccnc3)CC[C@]3(C)[C@H](C(=O)C=C4[C@@]5(C)C=C(C#N)C(=O)C(C)(C)[C@@H]5CC[C@]43C)[C@@H]2C1	3.3 nM			1 nM	Activity [10]: 99%; Activity [16]: Active; Activity [12]: Non-toxic; Activity [22]: Active; Activity [15]: Non-toxic
CC[C@]12C=C(C#N)C(=O)C=C1[C@@]1(C)C=C(C#N)C(=O)C(C)(C)[C@@H]1CC2 (racemic)	18 nM		Active	10 nM	
Cc1csc(C#C[C@]23C=C(C#N)C(=O)C=C2[C@@]2(C)C=C(C#N)C(=O)C(C)(C)[C@@H]2CC3)n1 (racemic)		Active	Active	20 nM	
CC1(C)C(=O)C(C#N)=C[C@]2(C)C3=CC(=O)C(C#N)=C[C@]3(C#CC#N)CC[C@@H]12 (racemic)			Active	4 nM	

Source: ChEMBL document CHEMBL1759862, “Tricyclic compounds containing nonenolizable cyano enones. A novel class of highly potent anti-inflammatory and cytoprotective agents” (J Med Chem, 2011)
